# Columns and labels:
# [1] = Ratio, I x 100/ref I at a dose of 20 mg/kg in L1210 leukemic mice; format: functional
# In short: (§1)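 Male B6D2F1 mice, 3 months old, received 10^5 L1210 cells ip on day 0. Dosing was ip on days 1, 5 and 9 in 20% aqueous Tween 80, 0.1–0.2 mL per 20 g, with 8 mice per group. There were 12 vehicle controls and 8 mice given mitomycin 2 mg/kg ip in water. Daily mortality was recorded, with autopsies. Ratio = treated-group MST ×100/reference-group MST; Wilcoxon, p<0.05.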
# [2] = Ratio, I x 100/ref I at a dose of 50 mg/kg in L1210 leukemic mice; format: functional; in short: as §1
# [3] = system: Mus musculus; test: Median survival time of treated group / untreated group, when 20 mg/kg compound is administered intraperitoneally in L1210 leukemic mice; format: functional; settings: route intraperitoneal
# In short: (§2)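 Male 3-month-old B6D2F1 mice, 10⁵ L1210 cells ip on day 0. Compound was given ip on days 1, 5 and 9 in aqueous 20% Tween 80 (0.1–0.2 mL per 20 g), 8 mice per group. Twelve vehicle controls. Daily mortality with autopsy to assign leukemic versus toxic death. I = treated MST × 100/control MST. Wilcoxon test, p < 0.05; active if I > 125 and p < 0.05.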
# [4] = system: Mus musculus; test: MST of mitomycin 2 mg/kg treated group x 100/MST of untreated control group at a dose of 20 mg/kg in L1210 leukemic mice; format: functional
# In short: (§3)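 Reference group of 8 B6D2F1 mice bearing ip-grafted 10⁵ L1210 cells (day 0), given mitomycin 2 mg/kg in distilled water ip on days 1, 5 and 9. Controls were 12 mice given vehicle only. Mortality was followed daily with autopsy. Ref I = mitomycin-group MST × 100/control MST, run alongside each test experiment.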
# [5] = system: Mus musculus; test: Median survival time of treated group / untreated group, when 100 mg/kg compound is administered intraperitoneally in L1210 leukemic mice; format: functional; settings: route intraperitoneal; in short: as §2
# [6] = system: Mus musculus; test: MST of mitomycin 2 mg/kg treated group x 100/MST of untreated control group at a dose of 100 mg/kg in L1210 leukemic mice; format: functional; in short: as §3
# [7] = system: Mus musculus; test: MST of mitomycin 2 mg/kg treated group x 100/MST of untreated control group at a dose of 50 mg/kg in L1210 leukemic mice; format: functional; in short: as §3
# [8] = Ratio, I x 100/ref I at a dose of 100 mg/kg in L1210 leukemic mice; format: functional; in short: as §1
# [9] = Lethal dose in L1210 leukemic mice, by administering compound intraperitoneally; format: toxicity, organism-based; settings: mouse, in vivo, ip
# In short: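 Male B6D2F1 mice (3 months old) received 10⁵ L1210 leukemia cells ip on day 0. One day later they were given compound ip. Mortality was recorded daily for 9 days and the acute LD50 expressed in mg/kg.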
# [10] = system: Mus musculus; test: Median survival time of treated group / untreated group, when 50 mg/kg compound is administered intraperitoneally in L1210 leukemic mice; format: functional; settings: route intraperitoneal; in short: as §2
# [11] = Ratio, I x 100/ref I at a dose of 15 mg/kg in L1210 leukemic mice; format: functional; in short: as §1
# [12] = system: Mus musculus; test: MST of mitomycin 2 mg/kg treated group x 100/MST of untreated control group at a dose of 15 mg/kg in L1210 leukemic mice; format: functional; in short: as §3
# [13] = system: Mus musculus; test: Median survival time of treated group / untreated group, when 15 mg/kg compound is administered intraperitoneally in L1210 leukemic mice; format: functional; settings: route intraperitoneal; in short: as §2
# [14] = Ratio, I x 100/ref I at a dose of 10 mg/kg in L1210 leukemic mice; format: functional; in short: as §1
# [15] = system: Mus musculus; test: MST of mitomycin 2 mg/kg treated group x 100/MST of untreated control group at a dose of 4 mg/kg in L1210 leukemic mice; format: functional; in short: as §3
# [16] = system: Mus musculus; test: Median survival time of treated group / untreated group, when 4 mg/kg compound is administered intraperitoneally in L1210 leukemic mice; format: functional; settings: route intraperitoneal; in short: as §2
# [17] = system: Mus musculus; test: Median survival time of treated group / untreated group, when 10 mg/kg compound is administered intraperitoneally in L1210 leukemic mice; format: functional; settings: route intraperitoneal; in short: as §2
# [18] = system: Mus musculus; test: MST of mitomycin 2 mg/kg treated group x 100/MST of untreated control group at a dose of 10 mg/kg in L1210 leukemic mice; format: functional; in short: as §3
# [19] = Ratio, I x 100/ref I at a dose of 4 mg/kg in L1210 leukemic mice; format: functional; in short: as §1
# [20] = system: Mus musculus; test: Median survival time of treated group / untreated group, when 25 mg/kg compound is administered intraperitoneally in L1210 leukemic mice; format: functional; settings: route intraperitoneal; in short: as §2
# [21] = Ratio, I x 100/ref I at a dose of 25 mg/kg in L1210 leukemic mice; format: functional; in short: as §1
# [22] = system: Mus musculus; test: MST of mitomycin 2 mg/kg treated group x 100/MST of untreated control group at a dose of 25 mg/kg in L1210 leukemic mice; format: functional; in short: as §3
# [23] = system: Mus musculus; test: MST of mitomycin 2 mg/kg treated group x 100/MST of untreated control group at a dose of 8 mg/kg in L1210 leukemic mice; format: functional; in short: as §3
# [24] = Ratio of acute lethal dose to the efficient dose at 20 mg/kg; format: functional
# In short: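 Ratio of acute LD50 to efficient dose. LD50 came from single ip dosing one day after ip grafting of 10⁵ L1210 cells in B6D2F1 mice, with 9-day mortality. The efficient dose came from ip treatment on days 1, 5 and 9 in the median-survival test.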
# [25] = system: Mus musculus; test: Median survival time of treated group / untreated group, when 8 mg/kg compound is administered intraperitoneally in L1210 leukemic mice; format: functional; settings: route intraperitoneal; in short: as §2
# [26] = Ratio, I x 100/ref I at a dose of 8 mg/kg in L1210 leukemic mice; format: functional; in short: as §1
smiles,measurement,setting,value
CNC(=O)OCc1c(COC(=O)NC)c(-c2ccco2)n2c1CCC2,Ratio,[1],86
same,Ratio,[2],92
same,Oncostatic index,[3],100
same,Ref I oncostatic index,[4],117
same,Oncostatic index,[5],100
same,Ref I oncostatic index,[6],125
same,Ref I oncostatic index,[7],117
same,Ratio,[8],80
same,LD50,[9],> 150 mg/kg
same,Oncostatic index,[10],108
CC(C)NC(=O)OCc1c(COC(=O)NC(C)C)c(-c2cccs2)n2c1CCC2,Ratio,[11],90
same,Ref I oncostatic index,[12],139
same,Oncostatic index,[13],125
same,Ratio,[14],79
same,Ref I oncostatic index,[15],164
same,Oncostatic index,[16],108
same,Oncostatic index,[17],129
same,LD50,[9],35 mg/kg
same,Ref I oncostatic index,[18],163
same,Ratio,[19],66
CC(C)NC(=O)OCc1c(COC(=O)NC(C)C)c(-c2ccsc2)n2c1CCC2,Oncostatic index,[20],117
same,Ratio,[1],72
same,Ratio,[21],72
same,Oncostatic index,[3],100
same,Ref I oncostatic index,[4],139
same,LD50,[9],65 mg/kg
same,Ref I oncostatic index,[22],162
CNC(=O)OCc1c(COC(=O)NC)c(-c2cccs2)n2c1CSC2,Ratio,[1],103
same,Ref I oncostatic index,[23],117
same,Oncostatic index,[3],125
same,Ref I oncostatic index,[4],121
same,Ratio,[24],2.5
same,LD50,[9],50 mg/kg
same,Oncostatic index,[25],100
same,Ratio,[26],86
